From ChEMBL document CHEMBL1122944, “The histamine H2 receptor agonist impromidine: synthesis and structure-activity considerations” (J Med Chem, 1985) come the findings set out here.

Test [1] addresses Histamine H2 receptor (Cavia porcellus) (UniProt P47747). The test is described as follows: Percent maximum response against histamine H2 receptor in guinea pig atrium was evaluated. It is filed as tissue-based. As to conditions: Cardiac atrium. The method in brief: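 Isolated guinea pig atrium under 400-mg tension with propranolol (0.5 μM). Complete cumulative dose-response curves to histamine and test agonist, up to 781 μM, used to find the maximum response obtainable, expressed relative to histamine.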

For test [2] the target is unchanged. Put plainly: Agonistic activity against histamine H2 receptor in guinea pig atrium (potency relative to histamine =1). It counts as functional, tissue-based. As to conditions: Cardiac atrium. The method in brief: (§1)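 Isolated guinea pig atrium, muscle under 400-mg tension, propranolol (0.5 μM) present. Agonist tested up to 781 μM (0.1% histamine) by cumulative dose-response curves. Potency relative to histamine taken from concentrations giving 50% of maximal response; selected compounds by 2 + 2 Latin square parallel-line assay against histamine.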

Test [3] addresses T1, Histamine H2 receptor (Cavia porcellus, UniProt P47747). The test is described as follows: Antagonistic activity against H2 receptor in guinea pig. It is filed as functional. As to conditions: read-out: pA2 (converted).
Test [4] deals with Histamine H2 receptor (Cavia porcellus) (UniProt P47747). The test is described as follows: Agonistic activity against histamine H2 receptor in guinea pig atrium(potency relative to histamine =1). It counts as functional, tissue-based. As to conditions: Cardiac atrium. The method in brief: as §1
Test [5] concerns the target T1, Histamine H2 receptor. Put plainly: Antagonistic activity against H2 receptor in guinea pig was evaluated. It counts as functional. As to conditions: read-out: pA2 (converted). The method, boiled down:
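Guinea pig atrium under 400-mg tension with propranolol (0.5 μM). Histamine concentrations giving half-maximal response measured with and without several antagonist concentrations (B). K_B = B/(x − 1), x being the concentration ratio; pA2 = −log K_B.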

Test [6] concerns the target Histamine H2 receptor (Cavia porcellus) (UniProt P47747). As to conditions: Cardiac atrium.

T1 sequence (P47747 whole entry): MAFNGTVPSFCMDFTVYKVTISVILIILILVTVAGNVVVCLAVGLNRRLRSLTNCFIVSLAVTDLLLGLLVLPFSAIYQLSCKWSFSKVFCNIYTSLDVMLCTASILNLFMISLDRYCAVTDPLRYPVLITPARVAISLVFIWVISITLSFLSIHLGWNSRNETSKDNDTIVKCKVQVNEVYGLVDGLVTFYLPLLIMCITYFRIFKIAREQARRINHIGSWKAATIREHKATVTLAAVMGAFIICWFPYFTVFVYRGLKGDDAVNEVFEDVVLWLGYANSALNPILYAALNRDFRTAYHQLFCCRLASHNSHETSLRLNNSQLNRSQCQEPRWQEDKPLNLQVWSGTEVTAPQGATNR
Histamine H2 receptor (Cavia porcellus), sequence (P47747 whole entry): as above

For `N=C(NCCCc1c[nH]cn1)NCCSCc1nccs1`, the Max response in test [1] came out at 91%. The same molecule displayed a Potency in test [2] of 24.4. On to `Cc1[nH]cnc1CSCC/N=C(\NC#N)NCCCc1c[nH]cn1`, for which the Kb in test [3] was 0.575 µM. In turn, `C/N=C(\N)NCCCc1c[nH]cn1` returned a Max response in test [1] of 62%. In test [2], this molecule yielded a Potency of 0.2. The Kb in test [3] was 12.6 µM.

With `C/N=C(\N)NCCSCc1[nH]cnc1C`, the Kb in test [3] was 16.2 µM. Molecule `CC1=NN(c2ccc([N+](=O)[O-])cc2)C(=O)C1[N+](=O)[O-].Cc1[nH]cnc1CSCC/N=C(\N)NCCCc1cn(C)cn1` showed a Max response in test [1] of 11%. Also, in test [2], the Potency is 0.007. The Kb in test [3] is 1.58 µM. `N=C(NCCCc1c[nH]cn1)NCCCc1nccs1`: in test [1], the Max response was 87%. In test [2], this molecule returned a Potency of 26.6. Molecule `CC1=NN(c2ccc([N+](=O)[O-])cc2)C(=O)C1[N+](=O)[O-].CN/C(=N\CCCc1c[nH]cn1)NCCSCc1[nH]cnc1C` showed a Max response in test [1] of 91%. In test [4], this molecule came in with a Potency of 0.062. Regarding `Cc1[nH]cnc1CSCCNC(=N)NCCSCc1nc[nH]c1C`, in test [3], the Kb was 0.214 µM.

In test [1], `CSC(=N)NCCCc1c[nH]cn1` showed a Max response of 23%. Also, the Potency in test [2] came to 0.1. Also, the Kb in test [3] was 25.1 µM. Consider `C/[S+]=C(/NCCCc1c[nH]cn1)NCCSCc1[nH]cnc1C`, for which the Kb in test [5] is 17.8 µM. Also, the Potency in test [6] turned out to be 0.01.

`Cc1nc[nH]c1CSCCNC(=S)NCCCc1cnc[nH]1`: the Kb in test [3] is 1.2 µM. For the molecule `C/N=C(\N)NCCCCc1c[nH]cn1`, the Max response in test [1] stood at 46%. The same molecule returned a Potency in test [2] of 0.074. Besides, the Kb in test [3] was 100 µM. With `C/N=C(\N)NCCSCc1c[nH]cn1`, the Kb in test [3] was 41.7 µM.

For `Cc1nc[nH]c1CSCCNC(=O)NCCCc1cnc[nH]1`, the Kb in test [3] is 6.31 µM. In test [1], `Cc1[nH]cnc1CSCCNC(=N)NCCCc1c[nH]cn1` had a Max response of 98.7%. The Potency in test [2] worked out at 48.1. In test [1], `CC1=NN(c2ccc([N+](=O)[O-])cc2)C(=O)C1[N+](=O)[O-].N=C(NCCCc1c[nH]cn1)NCCCc1c[nH]cn1` displayed a Max response of 100%. This molecule also had a Potency in test [2] of 4.83. For `N=C(NCCCCc1c[nH]cn1)NCCCc1c[nH]cn1`, in that order: 85.5% and 12.3. Turning to `CSC(=N)NCCSCc1[nH]cnc1C`, the Kb in test [3] is 6.92 µM. Take `C/N=C(\N)NCCCc1nccs1`: the Kb in test [3] is 63.1 µM. `Cc1[nH]cnc1CSCC/N=C(\N)NCCCCc1c[nH]cn1`: the Max response in test [1] turned out to be 20%. Further, the Potency in test [2] came to 0.83. Further, the Kb in test [3] is 1.15 µM. On to `CC1=NN(c2ccc([N+](=O)[O-])cc2)C(=O)C1[N+](=O)[O-].Cc1[nH]cnc1CSCC/N=C(\N)NCCc1c[nH]cn1`, for which, in test [1], the Max response was 100%. This molecule also returned a Potency in test [2] of 1.93. The matching figures for `N=C(NCCCc1c[nH]cn1)NCCSCc1c[nH]cn1`: 95% and 5.38. As to `Cc1[nH]cnc1CSCC/N=C(\N)SCCCc1c[nH]cn1`, in test [3], the Kb is 3.31 µM. Regarding `C/N=C(\N)NCCc1c[nH]cn1`, the Max response in test [1] is 62%. This molecule also displayed a Potency in test [4] of 0.01. Further, the Kb in test [3] was above 501 µM.
